These results are taken from ChEMBL document CHEMBL1134863, “Antifungal activity of bifunctional sphingolipids. Intramolecular synergism within long-chain alpha,omega-bis-aminoalcohols” (2002).

Assay [1] has as its system Nakaseomyces glabratus. Nature of the assay: Fungicidal versus fungistatic activity of bifunctional sphingolipids against Candida glabrata at a concentration of 5 ug/mL before dilution replating; no fungistatic growth on plate. It is filed as functional, organism-based.
Assay [2] has as its system Nakaseomyces glabratus. The assay can be described thus: Fungicidal versus fungistatic activity of bifunctional sphingolipids against Candida glabrata at a concentration of 12 ug/mL before dilution replating; no growth in media. Format: functional, organism-based.
For assay [3], the system named is Nakaseomyces glabratus. The assay can be described thus: Fungicidal versus fungistatic activity of bifunctional sphingolipids against Candida glabrata at a concentration of 1 ug/mL before dilution replating; growth in media. Format: functional, organism-based.
For assay [4], the system named is Nakaseomyces glabratus. Nature of the assay: Fungicidal versus fungistatic activity of bifunctional sphingolipids against Candida glabrata at a concentration of 3 ug/mL before dilution replating; growth in media. It is filed as functional, organism-based.
Assay [5] concerns Nakaseomyces glabratus. Nature of the assay: Fungicidal versus fungistatic activity of bifunctional sphingolipids against Candida glabrata at a concentration of 6 ug/mL before dilution replating; no fungistatic growth on plate. Format: functional, organism-based.
Assay [6] deals with Nakaseomyces glabratus. Nature of the assay: Minimum inhibitory concentration against Candida glabrata. It is filed as functional. The gist of the method:
(§1)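 Microbroth dilution assay, modified from a published method, against C. glabrata (fluconazole-resistant strain). MIC values come from duplicate experiments.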

Assay [7] relates to Nakaseomyces glabratus. Nature of the assay: Fungicidal versus fungistatic activity of bifunctional sphingolipids against Candida glabrata at a concentration of 0.3 ug/mL before dilution replating; growth in media. Format: functional, organism-based.
Assay [8] has as its system Nakaseomyces glabratus. Nature of the assay: Fungicidal versus fungistatic activity of bifunctional sphingolipids against Candida glabrata at a concentration of 10 ug/mL before dilution replating; no fungicidal growth on plate. Format: functional, organism-based.
The test system of assay [9] is Nakaseomyces glabratus. The assay can be described thus: Antifungal minimum inhibitory concentration of compound against Candida glabrata; Inactive. Format: functional, organism-based. The procedure, abridged:
as §1

In assay [10] the test system is Nakaseomyces glabratus. Nature of the assay: Fungicidal versus fungistatic activity of bifunctional sphingolipids against Candida glabrata at a concentration of 3 ug/mL before dilution replating; no fungistatic growth on plate. Format: functional, organism-based.
For assay [11], the system named is Nakaseomyces glabratus. Nature of the assay: Fungicidal versus fungistatic activity of bifunctional sphingolipids against Candida glabrata at a concentration of 5 ug/mL before dilution replating; no growth in media. Format: functional, organism-based.
The subject of assay [12] is Nakaseomyces glabratus. Nature of the assay: Fungicidal versus fungistatic activity of bifunctional sphingolipids against Candida glabrata at a concentration of 1 ug/mL before dilution replating; no fungistatic growth on plate. It is filed as functional, organism-based.
The test system of assay [13] is Nakaseomyces glabratus. The assay can be described thus: Fungicidal versus fungistatic activity of bifunctional sphingolipids against Candida glabrata at a concentration of 6 ug/mL before dilution replating; no growth in media. It is filed as functional, organism-based.
For assay [14], the system named is Nakaseomyces glabratus. Nature of the assay: Fungicidal versus fungistatic activity of bifunctional sphingolipids against Candida glabrata at a concentration of 10 ug/mL before dilution replating; no growth in media. It is filed as functional, organism-based.
The test system of assay [15] is Nakaseomyces glabratus. The assay can be described thus: Fungistatic activity of bifunctional sphingolipids against Candida glabrata at a concentration of 12 ug/mL before dilution replating; growth in media. It is filed as functional, organism-based.
Assay [16] has as its system Nakaseomyces glabratus. The assay can be described thus: Fungistatic activity of bifunctional sphingolipids against Candida glabrata at a concentration of 1 ug/mL before dilution replating; growth in media. Format: functional, organism-based.
Assay [17] concerns Nakaseomyces glabratus. Nature of the assay: Fungistatic activity of bifunctional sphingolipids against Candida glabrata at a concentration of 30 ug/mL before dilution replating; no growth in media. Format: functional, organism-based.
Assay [18] relates to Nakaseomyces glabratus. Nature of the assay: Fungistatic activity of bifunctional sphingolipids against Candida glabrata at a concentration of 5 ug/mL before dilution replating; growth in media. Format: functional, organism-based.
Assay [19] relates to Nakaseomyces glabratus. The assay can be described thus: Fungistatic activity of bifunctional sphingolipids against Candida glabrata at a concentration of 6 ug/mL before dilution replating; growth in media. It is filed as functional, organism-based.
Assay [20] relates to Nakaseomyces glabratus. The assay can be described thus: Fungistatic activity of bifunctional sphingolipids against Candida glabrata at a concentration of 0.3 ug/mL before dilution replating; growth in media. Format: functional, organism-based.
Assay [21] deals with Nakaseomyces glabratus. Nature of the assay: Fungistatic activity of bifunctional sphingolipids against Candida glabrata at a concentration of 10 ug/mL before dilution replating; growth in media. It is filed as functional, organism-based.
In assay [22] the test system is Nakaseomyces glabratus. The assay can be described thus: Fungistatic activity of bifunctional sphingolipids against Candida glabrata at a concentration of 3 ug/mL before dilution replating; growth in media. It is filed as functional, organism-based.
Assay [23] concerns Nakaseomyces glabratus. Nature of the assay: Fungicidal versus fungistatic activity of bifunctional sphingolipids against Candida glabrata at a concentration of 5 ug/mL before dilution replating; growth in media. Format: functional, organism-based.
In assay [24] the test system is Nakaseomyces glabratus. Nature of the assay: Fungicidal versus fungistatic activity of bifunctional sphingolipids against Candida glabrata at a concentration of 6 ug/mL before dilution replating; growth in media. It is filed as functional, organism-based.
In assay [25] the test system is Nakaseomyces glabratus. Nature of the assay: Fungicidal versus fungistatic activity of bifunctional sphingolipids against Candida glabrata at a concentration of 10 ug/mL before dilution replating; no fungistatic growth on plate. Format: functional, organism-based.
In assay [26] the test system is Nakaseomyces glabratus. Nature of the assay: Fungicidal versus fungistatic activity of bifunctional sphingolipids against Candida glabrata at a concentration of 12 ug/mL before dilution replating no fungistatic growth on plate. Format: functional, organism-based.
Assay [27] concerns Nakaseomyces glabratus. Nature of the assay: Fungicidal versus fungistatic activity of bifunctional sphingolipids against Candida glabrata at a concentration of 3 ug/mL before dilution replating; no growth in media. It is filed as functional, organism-based.
For assay [28], the system named is Nakaseomyces glabratus. The assay can be described thus: Fungicidal versus fungistatic activity of bifunctional sphingolipids against Candida glabrata at a concentration of 1 ug/mL before dilution replating; no (fungicidal, no growth on plate) growth in media. Format: functional, organism-based.
Assay [29] has as its system Nakaseomyces glabratus. Nature of the assay: Fungicidal versus fungistatic activity of bifunctional sphingolipids against Candida glabrata at a concentration of 0.3 ug/mL before dilution replating; (fungicidal, no growth on plate) no growth in media. It is filed as functional, organism-based.
Where [30] appears, read: Nakaseomyces glabratus, read-out: MIC.

Values joined by “and” are separate entries in the source; they are usually repeats but may differ in a detail not shown here. Identical values can stand only once. Active and inactive are the calls of the source.

In the case of `C[C@@H](N)[C@H](O)CCCCCCCCCCCCCCC(=O)CCCCCCC[C@@H](O)[C@@H](N)CO`, the Activity result in [1], in assay [2], in assay [3], in assay [4], in [5] and in assay [7] was “growth in media” each time. The Activity result in assay [8] is given as “growth in media”. In addition, the MIC (usually the smallest concentration in the dilution series that meets the test's criterion for growth inhibition) in assay [6] (setting [30]) was 3 µg/mL and 6.2 µM.
With `NCCCCCCN`, the MIC in assay [6] (setting [30]) is above 100 µg/mL. Besides, the MIC entry in [9] is “inactive”.
As to `C[C@H](NC(=O)c1ccccc1)[C@@H](CCCCCCCCCCCCCCCCCCCC[C@@H](OC(=O)c1ccccc1)[C@H](C)NC(=O)c1ccccc1)OC(=O)c1ccccc1`, in [6] (setting [30]), the MIC is above 100 µg/mL. Further, the MIC result in [9] is “inactive”.
Regarding `CCC[C@@H](O)[C@@H](N)CO`, in assay [6] (setting [30]), the MIC was above 100 µg/mL. The MIC entry in assay [9] was “inactive”.
For `OC(Cn1cncn1)(Cn1cncn1)c1ccc(F)cc1F` [FLUCONAZOLE], the Activity result in assay [10], in assay [11], in assay [2], in assay [12], in assay [13] and in assay [7] was “growth in media” each time. Also, the Activity entry in [14] is given as “growth in media”. Besides, the values for the MIC result in assay [6] and in assay [6] (setting [30]) were “>=100 ug ml-1” and above 64 µg/mL, respectively.
For the compound `CCCCCCCCCCCCC/C=C/[C@@H](O)[C@@H](N)CO` [SPHINGOSINE], the outcome in assay [15], in assay [16], in assay [18], in assay [19], in assay [20] and in assay [21] was inactive. Further, the result in assay [22] was inactive. Further, the NA entry in assay [17] was “Partially active”. Moreover, the MIC in assay [6] (setting [30]) was 30 µg/mL and 100 µM.
Turning to `C[C@@H](N)[C@H](O)CCCCCCCCCCCCCCC(=O)CCCCCCC[C@@H](OC[C@H]1O[C@@H](O)[C@H](O)[C@@H](O)[C@@H]1O)[C@@H](N)CO`, the Activity entry in assay [23], in [3], in assay [4], in assay [5], in assay [7] and in [8] was “growth in media” in each case. In [6] (setting [30]), the MIC was 10 µg/mL and 15 µM.
With Hexadecyl-trimethyl-ammonium bromide, the MIC in [6] was 5 µg/mL and 14 µM.
On to `C[C@H](N)[C@H](O)CCCCCCCCCCCCCCCCCCCC[C@@H](O)[C@H](C)N`, for which the Activity result in assay [23], in assay [3], in assay [4], in assay [24], in [7] and in [25] was “growth in media” throughout. Besides, the Activity result in [26] is listed as “growth in media”. Besides, the MIC in [6] (setting [30]) is 10 µg/mL and 24 µM.
With `C[C@@H]1[C@H](O)[C@@H](C)/C=C/C=C/C=C/C=C/C=C/C=C/C=C/[C@H](O[C@@H]2O[C@H](C)[C@@H](O)[C@H](N)[C@@H]2O)C[C@@H]2O[C@](O)(C[C@@H](O)C[C@@H](O)[C@H](O)CC[C@@H](O)C[C@@H](O)CC(=O)O[C@H]1C)C[C@H](O)[C@H]2C(=O)O`, the Activity entry in assay [27], in [11], in [2], in assay [28], in [13] and in [14] was “no growth in media” in each case. In addition, the Activity entry in assay [29] is “no growth in media”.
`CCC[C@@H](OC(=O)c1ccccc1)[C@H](COC(=O)c1ccccc1)NC(=O)c1ccccc1`: in assay [6] (setting [30]), the MIC was above 100 µg/mL. Also, the MIC entry in assay [9] is “inactive”.
Turning to `NCCCCCCCCCCCCN`, the MIC in assay [6] (setting [30]) is above 100 µg/mL.
As to `CCC[C@@H](O)[C@H](C)N`, the MIC in [6] (setting [30]) is above 100 µg/mL. Moreover, the MIC entry in [9] is “inactive”.
In the case of `C[N+](C)(C)CCCCCCCCCCCC[N+](C)(C)C.[Cl-].[Cl-]`, in assay [6] (setting [30]), the MIC was above 100 µg/mL. In assay [9], the MIC result is “inactive”.
